Active and inactive are the calls of the source. The calls are words filed in the database; no cut-off is given here.

A word on the IC50: it is the concentration at which inhibition is half-maximal.

Assay [1] deals with T1, Signal transducer and activator of transcription 3 (Homo sapiens, UniProt P40763). Briefly: Inhibition of Stat3-mediated luciferase expression in human XG6 cells after 6 hrs. The format is cell-based. The gist of the method:
(§1)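 Myeloma cells stably carried a Stat3-driven firefly luciferase reporter (puromycin-selected) and a CMV-driven Renilla luciferase internal control (hygromycin-selected), each selected for 2 weeks. After drug treatment, dual luciferase activity was read as relative luciferase units, firefly/Renilla.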

Assay [2] deals with T2, Signal transducer and activator of transcription 1-alpha/beta (Homo sapiens) (UniProt P42224).
T2 sequence (whole entry): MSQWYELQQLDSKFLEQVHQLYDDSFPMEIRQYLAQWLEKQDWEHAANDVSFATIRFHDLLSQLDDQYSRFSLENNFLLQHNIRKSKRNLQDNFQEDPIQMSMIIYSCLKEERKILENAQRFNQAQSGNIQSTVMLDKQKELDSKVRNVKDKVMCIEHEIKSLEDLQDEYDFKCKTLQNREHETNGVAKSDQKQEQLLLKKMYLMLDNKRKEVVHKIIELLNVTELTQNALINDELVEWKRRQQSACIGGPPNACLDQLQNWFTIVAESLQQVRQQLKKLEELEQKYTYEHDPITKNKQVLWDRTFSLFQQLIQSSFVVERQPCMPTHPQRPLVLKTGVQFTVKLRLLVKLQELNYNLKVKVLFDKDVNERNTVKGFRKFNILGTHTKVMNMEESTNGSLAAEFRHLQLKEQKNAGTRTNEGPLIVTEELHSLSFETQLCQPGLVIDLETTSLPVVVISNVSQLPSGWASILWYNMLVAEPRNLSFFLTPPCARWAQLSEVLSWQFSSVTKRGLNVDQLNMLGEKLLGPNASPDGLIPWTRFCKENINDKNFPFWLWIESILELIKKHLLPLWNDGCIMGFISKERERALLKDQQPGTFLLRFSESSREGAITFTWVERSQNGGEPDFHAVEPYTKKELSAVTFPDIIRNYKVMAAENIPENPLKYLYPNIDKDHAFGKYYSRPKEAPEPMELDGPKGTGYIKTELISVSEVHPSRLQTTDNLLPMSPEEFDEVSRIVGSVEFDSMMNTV
Nature of the assay: Inhibition of IFNgamma-induced Stat1 phosphorylation in serum-starved human U937 cells at 10 to 20 uM incubated for 4 hrs prior to IFNgamma induction measured after 15 mins by phopsho-flow cytometric analysis. The format is cell-based. The conditions noted are these: U-937. The method in brief:
(§2)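 Serum-starved U937 cells were pretreated with compound for 4 h, then stimulated 15 min with IL-6 (Stat3), GM-CSF (Stat5) or IFN (Stat1). Phosphorylation of each STAT was quantified by phospho-flow cytometry.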
On the technique in general: A flow cytometer gives signals particle by particle.

The test system of another assay is NCI-H929. Briefly: Cytotoxicity against human NCI-H929 cells assessed as inhibition of cell viability after 72 hrs by MTT assay. The assay is classed as functional, cell-based. The gist of the method: (§3)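 Myeloma lines were seeded at 1-3 x 10^4 cells per well onto compound or vehicle, in triplicate, and cultured 72 h at 37 °C in 5% CO2. Viability was measured colorimetrically by MTT assay relative to DMSO control. EC50 was fitted to a standard dose-response curve where applicable.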
In general terms: Tetrazolium dyes change colour on reduction, which living cells bring about.

For assay [3], the target named is T1, Signal transducer and activator of transcription 3. Briefly: Inhibition of IL-6-induced Stat3 phosphorylation in serum-starved human U937 cells at 10 to 20 uM incubated for 4 hrs prior to IL-6 induction measured after 15 mins by phopsho-flow cytometric analysis. The assay is classed as cell-based. The conditions noted are these: U-937. The method in brief: as §2

Another assay concerns MM1.S. Nature of the assay: Cytotoxicity against human MM1S cells assessed as inhibition of cell viability after 72 hrs by MTT assay. The assay is classed as functional, cell-based. The method in brief:
as §3

A further assay relates to DU-145. Nature of the assay: Cytotoxicity against human DU145 cells assessed as cell viability after 72 hrs by MTS assay. The format is functional, cell-based. The conditions noted are these: DU-145, 72 h. The gist of the method: (§4)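 Cells were seeded at 1-3 x 10^4 per well into wells already holding compound or vehicle, in triplicate. Incubation was 72 h at 37 °C in 5% CO2. Viability was read by MTS colorimetry relative to DMSO control, and EC50 was fitted to a standard dose-response curve where applicable.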

Assay [4] addresses T3, Signal transducer and activator of transcription 1-alpha/beta (Homo sapiens, UniProt P42224).
T3 sequence (P42224 whole entry): T2 sequence (whole entry)
Briefly: Binding affinity to Stat1 (unknown origin) using 5-FAM-GpYLPQTV-NH2 as probe assessed as phosphopetide complex formation after 30 mins by fluorescence polarization assay. The gist of the method:
(§5)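 Fluorescence polarization. Recombinant STAT protein was incubated with the 5-FAM-GpYLPQTV-NH2 peptide probe and inhibitor for 30 min. Polarized fluorescence was plotted against inhibitor concentration, and IC50 was obtained by fitting a dose-response curve.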
(Fluorescence polarisation rises when a labelled molecule tumbles more slowly, as on binding a larger partner.)

The nature of assay [5]: Cytotoxicity against human MDA468 cells assessed as cell viability after 72 hrs by MTS assay. The conditions noted are these: MDA-MB-468, 72 h. The format is functional, cell-based. The method in brief:
as §4

For a further assay, the system named is UTMC2. Briefly: Cytotoxicity against human UTMC2 cells assessed as inhibition of cell viability after 72 hrs by MTT assay. The format is functional, cell-based. The method in brief: as §3
The target in assay [6] is T1, Signal transducer and activator of transcription 3. Nature of the assay: Competitive binding affinity to Stat3 SH2 domain (unknown origin) using 5-FAM-GpYLPQTV-NH2 as probe assessed as phosphopetide complex formation after 30 mins by fluorescence polarization assay. The gist of the method: as §5
The target is the same in assay [7]. Nature of the assay: Inhibition of Stat3-mediated luciferase expression in human 8226 cells after 6 hrs. The assay is classed as cell-based. The gist of the method:
as §1

Assay [8] addresses T4, Signal transducer and activator of transcription 5A (Homo sapiens) (UniProt P42229).
T4 sequence (whole entry): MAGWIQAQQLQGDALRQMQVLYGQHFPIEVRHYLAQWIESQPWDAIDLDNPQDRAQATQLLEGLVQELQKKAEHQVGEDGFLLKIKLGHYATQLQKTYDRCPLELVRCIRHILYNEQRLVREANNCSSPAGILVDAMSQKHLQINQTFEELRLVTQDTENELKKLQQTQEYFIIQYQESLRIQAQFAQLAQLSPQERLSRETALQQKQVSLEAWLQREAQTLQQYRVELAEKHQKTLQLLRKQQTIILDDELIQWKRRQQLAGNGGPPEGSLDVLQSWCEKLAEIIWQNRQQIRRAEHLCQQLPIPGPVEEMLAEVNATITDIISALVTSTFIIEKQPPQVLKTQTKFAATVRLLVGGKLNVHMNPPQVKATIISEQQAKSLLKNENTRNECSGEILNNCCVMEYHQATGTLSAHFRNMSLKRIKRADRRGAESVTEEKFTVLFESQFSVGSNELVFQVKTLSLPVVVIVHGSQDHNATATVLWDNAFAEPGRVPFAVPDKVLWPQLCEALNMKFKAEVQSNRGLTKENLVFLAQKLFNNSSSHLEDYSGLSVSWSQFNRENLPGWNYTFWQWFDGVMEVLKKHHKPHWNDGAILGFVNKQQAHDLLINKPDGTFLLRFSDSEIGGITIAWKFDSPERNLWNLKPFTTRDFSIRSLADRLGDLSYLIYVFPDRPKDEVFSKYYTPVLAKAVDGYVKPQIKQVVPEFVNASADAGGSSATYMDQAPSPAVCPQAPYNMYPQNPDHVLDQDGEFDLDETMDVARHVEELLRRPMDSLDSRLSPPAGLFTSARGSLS
Nature of the assay: Inhibition of GM-CSF-induced Stat5 phosphorylation in serum-starved human U937 cells at 10 to 20 uM incubated for 4 hrs prior to GM-CSF induction measured after 15 mins by phopsho-flow cytometric analysis. The assay is classed as cell-based. The conditions noted are these: U-937. The method in brief: as §2

The next assay relates to SK-MM-2. Nature of the assay: Cytotoxicity against human SKMM-2 cells assessed as inhibition of cell viability after 72 hrs by MTT assay. The assay is classed as functional, cell-based. The method in brief:
as §3

T1 sequence (P40763 whole entry): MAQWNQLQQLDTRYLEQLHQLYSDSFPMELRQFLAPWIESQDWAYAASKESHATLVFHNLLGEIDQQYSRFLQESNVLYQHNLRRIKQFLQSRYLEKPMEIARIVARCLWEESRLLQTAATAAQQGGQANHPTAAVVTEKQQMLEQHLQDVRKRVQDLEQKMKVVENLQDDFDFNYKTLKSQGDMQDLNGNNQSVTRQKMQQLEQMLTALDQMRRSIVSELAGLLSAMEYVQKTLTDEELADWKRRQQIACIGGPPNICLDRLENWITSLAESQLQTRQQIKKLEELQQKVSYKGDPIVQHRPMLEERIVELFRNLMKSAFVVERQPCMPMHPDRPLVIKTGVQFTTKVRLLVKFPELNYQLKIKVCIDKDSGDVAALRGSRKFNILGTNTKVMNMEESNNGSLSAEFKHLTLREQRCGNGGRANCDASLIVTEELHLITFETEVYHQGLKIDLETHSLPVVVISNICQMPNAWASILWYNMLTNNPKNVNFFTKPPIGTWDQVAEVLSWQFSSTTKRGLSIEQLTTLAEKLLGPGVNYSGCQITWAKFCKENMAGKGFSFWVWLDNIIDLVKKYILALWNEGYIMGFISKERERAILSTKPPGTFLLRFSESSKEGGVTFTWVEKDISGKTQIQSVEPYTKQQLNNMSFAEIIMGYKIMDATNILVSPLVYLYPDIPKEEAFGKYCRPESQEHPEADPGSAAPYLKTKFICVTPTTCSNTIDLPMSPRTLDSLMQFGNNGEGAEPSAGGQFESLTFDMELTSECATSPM

With `Cc1ccc(S(=O)(=O)N(CC(=O)N(Cc2ccc(C3CCCCC3)cc2)c2ccc(C(=O)O)c(O)c2)Cc2ccccc2C(F)(F)F)cc1`, the inhibition result (in assay [1]; with NCI-H929; in the assay with MM1.S; in the assay with UTMC2; in assay [7]; in the assay with SK-MM-2) was “Dose-dependent effect” throughout. The inhibition result in assay [2], in assay [3] and in [8] was “Active” in each case. The IC50 in the assay on DU-145 was 16 µM; in [4] it was 5.8 µM; in assay [5], 11 µM; in assay [6], 2.8 µM.
On to `O=C(O)c1ccc(N(Cc2ccc(C3CCCCC3)cc2)C(=O)CN(Cc2ccccc2C(F)(F)F)S(=O)(=O)c2c(F)c(F)c(F)c(F)c2F)cc1O`, for which the inhibition result (in assay [1]; with NCI-H929; with MM1.S; with UTMC2; in assay [7]; in the assay on SK-MM-2) was “Dose-dependent effect” each time. For the same compound, the inhibition entry in [2], in [3] and in [8] was “Active” each time. Further, the IC50 with DU-145 was found to be 14 µM; in assay [4], 10.9 µM; in [5], 8.1 µM; in assay [6] it was 12.8 µM.
